# Assays:
# Format in all cases: functional, cell-based
# B16 = assay: Cytotoxicity against mouse B16 cells after 48 hrs by MTT assay; settings: B16, 48 h
# Summary of the method: (§1)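 Cells grown in RPMI 1640 with 10% FBS at 37 °C, 5% CO2. Seeded at 2 × 10^3 cells/well and allowed 12 h before adding compounds in DMSO at various concentrations. After 48 h exposure, MTT (1 mg/mL in PBS) added for 4 h at 37 °C. Formazan dissolved in DMSO and read at A550. Viability taken as treated/untreated A550 × 100. IC50 reported. 5-FU and doxorubicin served as positive controls.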
# HepG2 = assay: Cytotoxicity against human HepG2 cells after 48 hrs by MTT assay; settings: HepG2, 48 h; summary of the method: as §1
# SW1990 = assay: Cytotoxicity against human SW1990 cells after 48 hrs by MTT assay; settings: SW1990, 48 h; summary of the method: as §1
# HeLa = assay: Cytotoxicity against human HeLa cells after 48 hrs by MTT assay; summary of the method: as §1
# NCI-H460 = assay: Cytotoxicity against human NCI-H460 cells after 48 hrs by MTT assay; settings: NCI-H460, 48 h; summary of the method: as §1
# MCF7 = assay: Cytotoxicity against human MCF7 cells after 48 hrs by MTT assay; settings: MCF7, 48 h; summary of the method: as §1
Structure (SMILES),IC50 (B16) [µM],IC50 (HepG2) [µM],IC50 (SW1990) [µM],IC50 (HeLa) [µM],IC50 (NCI-H460) [µM],IC50 (MCF7) [µM]
C[C@@H]1O[C@@H](O[C@H]2CC[C@H](O[C@H]3[C@H](O)C[C@H](c4ccc5c(c4O)C(=O)C4=C(C5=O)[C@@]5(O)C(=O)C[C@](C)(O[C@H]6CC[C@H](O[C@H]7CCC(=O)[C@H](C)O7)[C@H](C)O6)C[C@@]5(O)C=C4)O[C@@H]3C)O[C@H]2C)CCC1=O [GRINCAMYCIN],1.1,5.3,6.4,5.3,11,2.1
C[C@@H]1O[C@@H](O[C@H]2CC[C@H](O[C@H]3[C@H](O)C[C@H](c4ccc5c(c4O)C(=O)c4ccc(C[C@](C)(CC(=O)O)O[C@H]6CC[C@H](O[C@H]7CCC(=O)[C@H](C)O7)[C@H](C)O6)c(O)c4C5=O)O[C@@H]3C)O[C@H]2C)CCC1=O [GRINCAMYCIN B],2.1,8.5,11,6.4,> 100,12
C[C@@H]1O[C@@H](O[C@H]2CC[C@H](O[C@H]3[C@H](O)C[C@H](c4ccc5c(c4O)C(=O)c4cc6c(c(O)c4C5=O)C[C@@](C)(O[C@H]4CC[C@H](O[C@H]5CCC(=O)[C@H](C)O5)[C@H](C)O4)CC6=O)O[C@@H]3C)O[C@H]2C)CCC1=O [GRINCAMYCIN E],5.4,11,16,11,> 100,8.7
C[C@@H]1O[C@@H](O[C@H]2CC[C@H](O[C@@H]3C[C@H](C4=Cc5c(-c6ccc(O)cc6)c(=O)oc6c7c(c(O)c(c56)C4=O)C=C[C@]4(O)C[C@@](C)(O[C@H]5CC[C@H](O[C@H]6CCC(=O)[C@H](C)O6)[C@H](C)O5)CC(=O)[C@]74O)O[C@H](C)[C@H]3O)O[C@H]2C)CCC1=O [GRINCAMYCIN F],> 100,> 100,> 100,> 100,> 100,> 100
O=c1[nH]cc(F)c(=O)[nH]1 [FLUOROURACIL],33,34,45,43,29,35
C[C@@H]1O[C@@H](O[C@H]2CC[C@H](O[C@@](C)(CC(=O)O)Cc3ccc4c(c3O)C(=O)c3ccc([C@H]5C[C@H]6O[C@H]7CC(=O)[C@H](C)O[C@H]7O[C@@H]6[C@@H](C)O5)c(O)c3C4=O)O[C@H]2C)CCC1=O [GRINCAMYCIN D],9.7,9.7,22,12,30,6.1
C[C@@H]1O[C@@H](O[C@H]2CC[C@H](O[C@H]3[C@H](O)C[C@H](c4ccc5c(c4O)C(=O)c4ccc(C[C@@](C)(O)CC(=O)O)c(O)c4C5=O)O[C@@H]3C)O[C@H]2C)CCC1=O [GRINCAMYCIN C],> 100,31,31,> 100,> 100,11
COc1cccc2c1C(=O)c1c(O)c3c(c(O)c1C2=O)C[C@@](O)(C(=O)CO)C[C@@H]3O[C@H]1C[C@H](N)[C@H](O)[C@H](C)O1 [DOXORUBICIN],1.7,7.1,> 100,5.3,11,6.9
